Data set [1] deals with T1, HSP60/HSP10 (Homo sapiens, UniProt P10809). The data set can be described thus: Inhibition of human HSP60/HSP10 expressed in Escherichia coli Rosetta2(DE3) cells assessed as reduction in denatured pig heart MDH ATPase activity by malachite green dye based assay.
Data set [2] has as its system Escherichia coli. The data set can be described thus: Antibacterial activity against Escherichia coli DH5alpha assessed as reduction in bacterial growth incubated for 6 to 8 hrs. The data set is classed as functional, organism-based. To be noted: DH5[alpha].
Another data set relates to HEK293. The data set can be described thus: Cytotoxicity against HEK293 cells assessed as reduction in cell viability after 48 hrs by alamar blue assay. In kind it is cell-based. To be noted: Homo sapiens, HEK293, 48 h. (Resazurin is reduced to fluorescent resorufin, in cell work by metabolically active cells.)
In data set [3] the target is T2, E. coli GroEL/ES (Escherichia coli, UniProt P0A6F5). The data set can be described thus: Inhibition of Escherichia coli GroEL/GroES using Escherichia coli GroEL expressed in Escherichia coli DH5alpha cells and Escherichia coli GroES expressed in Escherichia coli BL21(DE3) cells assessed as inhibition of denatured pig heart MDH refolding by measuring reduction in NADH production incubated for 60 mins by micro plate reader analysis. The method in brief: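 Denatured MDH (guanidine-HCl/DTT, 30 min RT) bound to GroEL with GroES in Tris pH 7.4, KCl, MgCl2, DTT buffer. 60 min at 37°C, EDTA quench to 100 mM. Refolded MDH activity read with mesoxalate/NADH at 340 nm. Log-averaged IC50 from replicates.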

The test system of the next data set is Acinetobacter baumannii. The data set can be described thus: Antibacterial activity against multidrug resistant Acinetobacter baumannii 2208 (ATCC 19606) assessed as reduction in bacterial growth incubated for 6 to 8 hrs. In kind it is functional. The method in brief:
(§1)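 Broth proliferation assay. S. aureus and MRSA grown in ATCC Medium 18, other pathogens in Brain Heart Infusion. Stagnant incubation at 37°C under breathable seal. OD600 read at mid-log (6-8 h) and corrected with bacteria-free baseline plates. EC50 by variable-slope nonlinear fit, at least triplicate.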

Another data set concerns Bacillus subtilis. The data set can be described thus: Antibacterial activity against Bacillus subtilis 168 assessed as reduction in bacterial growth incubated for 6 to 8 hrs. The data set is classed as functional, organism-based. To be noted: subsp. subtilis str. 168.
Data set [4] relates to Escherichia coli. The data set can be described thus: Antibacterial activity against acrB-deficient Escherichia coli MC4100 assessed as reduction in bacterial growth incubated for 6 to 8 hrs. In kind it is functional, organism-based.
Another data set deals with Pseudomonas aeruginosa. The data set can be described thus: Antibacterial activity against multidrug resistant Pseudomonas aeruginosa NCTC 10332 (ATCC 10145) assessed as reduction in bacterial growth incubated for 6 to 8 hrs. The data set is classed as functional, organism-based. The method in brief:
as §1

Data set [5] concerns Staphylococcus aureus. The data set can be described thus: Antibacterial activity against methicillin susceptible Staphylococcus aureus subsp. aureus Seattle 1945 (ATCC 25923) assessed as reduction in bacterial growth incubated for 6 to 8 hrs.
Data set [6] in a line: Cytotoxicity against human THLE3 cells assessed as reduction in cell viability after 48 hrs by alamar blue assay. In kind it is cell-based. To be noted: THLE3, 48 h.
In data set [7] the test system is Staphylococcus aureus. The data set can be described thus: Bactericidal activity against Staphylococcus aureus subsp. aureus Seattle 1945 (ATCC 25923) at 4 times MIC up to 24 hrs by agar dilution method. In kind it is functional, organism-based. The method in brief: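 Time-kill in ATCC Medium 18. […] Viable counts were taken at 0, 1, 2, 4, 6 and 24 h by dilution and plating on Medium 18 agar. Values are averages of triplicates.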

Data set [8] is described as follows: Therapeutic index, ratio of EC50 for HEK293 cells to EC50 for Staphylococcus aureus subsp. aureus Seattle 1945 (ATCC 25923). In kind it is cell-based. To be noted: human, read-out: Ratio EC50.
The target in data set [9] is T2, E. coli GroEL/ES. The data set can be described thus: Inhibition of Escherichia coli GroEL/GroES using Escherichia coli GroEL expressed in Escherichia coli DH5alpha cells and Escherichia coli GroES expressed in Escherichia coli BL21(DE3) cells assessed as reduction in native refolded rhodanese-mediated thiocyanate production by micro plate reader analysis.
Data set [10] has as its target T2, E. coli GroEL/ES. The data set can be described thus: Inhibition of Escherichia coli GroEL/GroES using Escherichia coli GroEL expressed in Escherichia coli DH5alpha cells and Escherichia coli GroES expressed in Escherichia coli BL21(DE3) cells assessed as reduction in pig heart native refolded MDH-mediated NADH production by micro plate reader analysis. The method in brief:
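Native MDH counter-screen. GroEL/ES-dMDH refolding run 60 min at 37°C, then EDTA-quenched without compound. IC50 averaged from at least triplicate.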

The subject of another data set is Enterococcus faecium. The data set can be described thus: Antibacterial activity against multidrug resistant Enterococcus faecium NCTC 7171 (ATCC 19434) assessed as reduction in bacterial growth incubated for 6 to 8 hrs. The data set is classed as functional, organism-based. The method in brief: as §1
In data set [11] the target is T1, HSP60/HSP10. The data set can be described thus: Inhibition of human HSP60/HSP10 expressed in Escherichia coli Rosetta2(DE3) cells assessed as inhibition of denatured pig heart MDH refolding by measuring reduction in NADH production incubated for 60 mins by micro plate reader analysis. The method in brief: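 Pig heart MDH was denatured in guanidine-HCl (dMDH) and complexed with HSP60, then HSP10, in Tris pH 7.4/KCl/MgCl2/DTT buffer. EDTA quench (100 mM final); refolded MDH activity was followed with mesoxalate/NADH at 340 nm.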

Data set [12] concerns Klebsiella pneumoniae subsp. pneumoniae. The data set can be described thus: Antibacterial activity against multidrug resistant Klebsiella pneumoniae subsp. pneumoniae NCTC 9633 (ATCC 13883) assessed as reduction in bacterial growth incubated for 6 to 8 hrs. In kind it is functional, organism-based. The method in brief:
as §1

In data set [13] the test system is Staphylococcus aureus. The data set can be described thus: Antibacterial activity against methicillin resistant Staphylococcus aureus subsp. aureus HPV107 (ATCC BAA-44) assessed as reduction in bacterial growth incubated for 6 to 8 hrs. The data set is classed as functional, organism-based. The method in brief:
as §1

The test system of data set [14] is Escherichia coli. The data set can be described thus: Antibacterial activity against Escherichia coli SM101 assessed as reduction in bacterial growth incubated for 12 hrs by UV-Vis spectrophotometric analysis. The data set is classed as functional, organism-based. To be noted: SM101, 12 h.
Data set [15] is described as follows: Therapeutic index, ratio of EC50 for human THLE3 cells to EC50 for Staphylococcus aureus subsp. aureus Seattle 1945 (ATCC 25923). In kind it is cell-based. Conditions: read-out: Ratio EC50.
A further data set concerns Enterobacter cloacae. The data set can be described thus: Antibacterial activity against multidrug resistant Enterobacter cloacae subsp. cloacae CDC 442-68 (ATCC 13047) assessed as reduction in bacterial growth incubated for 6 to 8 hrs. The data set is classed as functional, organism-based. The method in brief: as §1
Data set [16] deals with T2, E. coli GroEL/ES. The data set can be described thus: Inhibition of Escherichia coli GroEL/GroES using Escherichia coli GroEL expressed in Escherichia coli DH5alpha cells and Escherichia coli GroES expressed in Escherichia coli BL21(DE3) cells assessed as inhibition of denatured rhodanese refolding by measuring reduction in thiocyanate production incubated for 60 mins by micro plate reader analysis. The method in brief:
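Urea-denatured rhodanese bound to GroEL/GroES in folding buffer containing thiosulfate. After 60 min at 37°C, thiocyanate reaction (KCN, thiosulfate, phosphate) run, then formaldehyde quench and ferric nitrate added. Fe(SCN)3 read at 460 nm after 15 min RT, with protein-free baseline plates.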

In data set [17] the test system is Staphylococcus aureus. The data set can be described thus: Antibacterial activity against Staphylococcus aureus subsp. aureus Seattle 1945 (ATCC 25923) assessed as inhibition of visual growth after 24 hrs. In kind it is functional. The method in brief:
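MIC assay in Tryptic Soy broth (ATCC Medium 18). An overnight culture was diluted 5-fold, grown 1 h at 37°C, then diluted to OD600 0.01 (~10⁷ CFU/ml). Compounds were added in DMSO at fixed final concentrations (e.g. vancomycin 1.2-2.2 µM).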

For data set [18], the target named is T2, E. coli GroEL/ES. The data set can be described thus: Inhibition of Escherichia coli GroEL/GroES using Escherichia coli GroEL expressed in Escherichia coli DH5alpha cells and Escherichia coli GroES expressed in Escherichia coli BL21(DE3) cells assessed as reduction in denatured pig heart MDH ATPase activity by malachite green dye based assay.

≈ marks a conversion by molar mass, not a printed value. Calls of active or inactive are those of the source. The calls are words filed in the database; no cut-off is given here.

T2 sequence (P0A6F5 whole entry, looked up): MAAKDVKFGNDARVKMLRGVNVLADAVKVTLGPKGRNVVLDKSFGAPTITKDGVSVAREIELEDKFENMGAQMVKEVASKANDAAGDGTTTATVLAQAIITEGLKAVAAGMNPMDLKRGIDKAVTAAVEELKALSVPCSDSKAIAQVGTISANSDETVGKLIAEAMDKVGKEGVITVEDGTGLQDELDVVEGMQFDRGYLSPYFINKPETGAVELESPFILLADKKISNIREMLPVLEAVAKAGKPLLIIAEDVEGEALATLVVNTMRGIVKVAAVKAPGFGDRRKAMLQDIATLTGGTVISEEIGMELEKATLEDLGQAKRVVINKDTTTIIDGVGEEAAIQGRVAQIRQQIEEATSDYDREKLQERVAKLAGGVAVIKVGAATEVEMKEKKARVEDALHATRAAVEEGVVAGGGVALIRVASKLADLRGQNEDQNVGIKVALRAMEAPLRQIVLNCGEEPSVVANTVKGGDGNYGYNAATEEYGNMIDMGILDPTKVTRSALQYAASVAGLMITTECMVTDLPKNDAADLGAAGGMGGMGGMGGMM
T1 sequence (P10809 whole entry): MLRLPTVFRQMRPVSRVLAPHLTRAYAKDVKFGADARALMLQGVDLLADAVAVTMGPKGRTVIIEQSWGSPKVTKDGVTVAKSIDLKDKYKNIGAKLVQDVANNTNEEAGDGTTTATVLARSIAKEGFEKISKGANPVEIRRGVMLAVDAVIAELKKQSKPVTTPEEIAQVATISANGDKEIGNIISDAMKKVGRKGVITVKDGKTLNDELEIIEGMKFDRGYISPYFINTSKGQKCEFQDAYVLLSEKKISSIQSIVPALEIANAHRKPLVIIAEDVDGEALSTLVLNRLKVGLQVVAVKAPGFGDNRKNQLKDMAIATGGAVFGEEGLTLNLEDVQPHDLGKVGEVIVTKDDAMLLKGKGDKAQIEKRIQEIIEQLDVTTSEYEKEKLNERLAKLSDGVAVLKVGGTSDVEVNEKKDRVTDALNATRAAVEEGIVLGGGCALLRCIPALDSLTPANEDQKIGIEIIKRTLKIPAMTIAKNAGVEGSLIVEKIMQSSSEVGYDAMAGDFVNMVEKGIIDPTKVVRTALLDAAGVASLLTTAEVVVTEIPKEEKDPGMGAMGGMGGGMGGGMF
T1 sequence (P61604 whole entry, further chain): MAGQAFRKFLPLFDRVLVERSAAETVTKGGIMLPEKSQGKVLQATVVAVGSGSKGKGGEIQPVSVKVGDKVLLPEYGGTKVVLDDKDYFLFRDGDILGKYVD

As usually defined, the IC50 is the concentration that inhibits the measured activity by half. For orientation: EC50 means the midpoint of the concentration-response curve. What is called MIC is the lowest concentration found to suppress growth. As for `Cn1c(=O)c(C(=O)Nc2ccncc2)c(O)c2ccccc21`, the IC50 is more than 250 µM at HSP60/HSP10 [1]; 5.7 µM on E. coli GroEL/ES [3]; more than 100 µM at E. coli GroEL/ES [9]; more than 62.5 µM on E. coli GroEL/ES [10]; more than 100 µM on HSP60/HSP10 [11]; 6.8 µM on E. coli GroEL/ES [16]. The concentration for a half-maximal effect (EC50) was more than 100 µM with Escherichia coli [2]; more than 100 µM with HEK293; more than 100 µM with Acinetobacter baumannii; 0.47 µM in the data set on Bacillus subtilis; 21 µM in the data set on Escherichia coli [4]; more than 100 µM in the data set with Pseudomonas aeruginosa. For the same compound, the EC50 in the data set with Staphylococcus aureus [5] was 1.8 µM; in data set [6], more than 100 µM; in the data set on Enterococcus faecium it was more than 100 µM; in data set [12] it was more than 100 µM; with Staphylococcus aureus [13], 1.3 µM; in the data set on Escherichia coli [14] it was 3.3 µM. Besides, in the data set on Enterobacter cloacae, the EC50 was more than 100 µM. Besides, the result in the data set on Staphylococcus aureus [7] was Active. Moreover, the selectivity ratio in data set [8] and in data set [15] was more than 55 in each case. Further, the MIC with Staphylococcus aureus [17] was 8 µM (≈ 2.36 µg/mL).

As for `O=C(Nc1ccc(Sc2nc3ccccc3s2)c(Cl)c1)c1cc(Br)cc(Br)c1O`, the half-inhibitory concentration (IC50) at HSP60/HSP10 [1] was 3.6 µM; at E. coli GroEL/ES [3] it was 1.4 µM; at E. coli GroEL/ES [9], more than 100 µM; on E. coli GroEL/ES [10] it was 7.1 µM; on E. coli GroEL/ES [18], more than 250 µM; at HSP60/HSP10 [11] it was 5.5 µM. The half-maximal inhibitory concentration (IC50) at E. coli GroEL/ES [16] is 1.4 µM. The 50% effective concentration (EC50) in the data set with Escherichia coli [2] is more than 100 µM; with HEK293, 78 µM; with Acinetobacter baumannii, 30 µM; in the data set with Bacillus subtilis, 0.1 µM; with Escherichia coli [4], 2.3 µM; in the data set with Pseudomonas aeruginosa it was more than 100 µM. Besides, the half-maximal effective concentration (EC50) with Staphylococcus aureus [5] is 0.2 µM; in [6], 12 µM; in the data set with Enterococcus faecium, 0.15 µM; in [12] it was more than 100 µM; with Staphylococcus aureus [13], 0.13 µM; in the data set with Escherichia coli [14], 0.33 µM. For the same compound, the half-maximal effective concentration (EC50) in the data set on Enterobacter cloacae is more than 100 µM. Also, the result with Staphylococcus aureus [7] was Active. Moreover, the values for the selectivity ratio in data set [8] and in data set [15] were 390 and 60, respectively. The minimal inhibitory concentration (MIC) in the data set on Staphylococcus aureus [17] stood at 0.6 µM (≈ 0.342 µg/mL).

The record behind these values is ChEMBL document CHEMBL3808280, “GroEL/ES inhibitors as potential antibiotics” (Bioorg Med Chem Lett, 2016).
